What all share (type): functional
Common to all, as to conditions: Homo sapiens

In one assay the test system is CCRF-CEM. The experiment in a line: Concentration required to inhibit 50% cell growth of CCRF-CEM Leukemia cell line. Put shortly:
(§1)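 Tested in the NCI in vitro Human Tumor Cell Line Screen. The GI50 is the concentration that causes 50% inhibition of net cell growth and is reported as the log of the molar concentration. If that level is not reached or is exceeded, the value is given as greater or less than the highest or lowest drug concentration.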

Another assay deals with K562. The experiment in a line: Concentration required to inhibit 50% cell growth of K-562 Leukemia cell line. Put shortly:
as §1

Another assay relates to MOLT-4. Briefly: Concentration required to inhibit 50% cell growth of MOLT-4 Leukemia cell line. Summed up: as §1
A further assay has as its system RPMI-8226. The experiment in a line: Concentration required to inhibit 50% cell growth of RPMI-8226 Leukemia cell line. Summed up:
as §1

Another assay concerns HL-60. Briefly: Concentration required to inhibit 50% cell growth of HL-60 Leukemia cell line. Put shortly: as §1

From ChEMBL document CHEMBL1143591, “Synthesis and biological evaluation of 11-substituted 6-aminobenzo[c]phenanthridine derivatives, a new class of antitumor agents” (2005) come the findings set out here.

For orientation: GI50 means the concentration giving 50% growth inhibition. Read a low GI50 as more potent growth inhibition.

As to `COc1ccc([C@H]2Cc3ccccc3-c3nc(N)c4ccccc4c32)c(OC)c1OC`, the GI50 is 20900 nM with CCRF-CEM; 4270 nM in the assay with K562; 3470 nM in the assay on MOLT-4; 4270 nM with RPMI-8226; 6760 nM with HL-60.
As for `COc1ccc(-c2cc3ccccc3c3nc(N)c4ccccc4c23)c(OC)c1OC`, the GI50 in the assay on CCRF-CEM is 372 nM; in the assay on K562 it was 339 nM; with MOLT-4, 437 nM; in the assay with RPMI-8226, 288 nM; with HL-60 it was 380 nM.
As to `Nc1nc2c3ccccc3cc(-c3ccc4c(c3)OCO4)c2c2ccccc12`, the GI50 in the assay on CCRF-CEM is 4070 nM; with K562 it was 794 nM; with MOLT-4, 3310 nM; in the assay with RPMI-8226 it was 2820 nM; in the assay with HL-60, 4470 nM.
Turning to `COc1cc([C@H]2Cc3ccccc3-c3nc(N)c4ccccc4c32)cc(OC)c1O`, the GI50 in the assay on CCRF-CEM was 871 nM; with K562, 282 nM; in the assay on MOLT-4 it was 631 nM; in the assay with RPMI-8226, 427 nM; with HL-60, 288 nM.
Regarding `COc1cc([C@H]2Cc3ccccc3-c3nc(N)c4ccccc4c32)cc(OC)c1OC`, the GI50 in the assay with CCRF-CEM was 2630 nM; with K562 it was 813 nM; in the assay on MOLT-4 it was 2630 nM; in the assay on RPMI-8226, 1820 nM; in the assay with HL-60, 1700 nM.
Regarding `COc1ccc([C@H]2Cc3ccccc3-c3nc(N)c4ccccc4c32)cc1OC`, the GI50 in the assay on CCRF-CEM is 1120 nM; in the assay on K562 it was 2820 nM; in the assay on MOLT-4, 2950 nM; in the assay on RPMI-8226, 2400 nM; in the assay on HL-60 it was 7080 nM.
For `COc1ccc(OC)c([C@H]2Cc3ccccc3-c3nc(N)c4ccccc4c32)c1`, the GI50 in the assay with CCRF-CEM was 17800 nM; in the assay with K562 it was 7590 nM; in the assay with MOLT-4 it was 15500 nM; in the assay on RPMI-8226 it was 4680 nM; in the assay on HL-60 it was 13800 nM.
With `Nc1nc2c(c3ccccc13)[C@@H](c1ccco1)Cc1ccccc1-2`, the GI50 in the assay on CCRF-CEM was 3310 nM; in the assay with K562 it was 3090 nM; with MOLT-4 it was 3720 nM; in the assay with RPMI-8226, 2820 nM; with HL-60, 4170 nM.
For `Nc1nc2c(c3ccccc13)[C@@H](c1ccc3c(c1)OCO3)Cc1ccccc1-2`, the GI50 with CCRF-CEM is 3550 nM; in the assay on K562 it was 3090 nM; in the assay on MOLT-4, 4790 nM; with RPMI-8226 it was 3310 nM; in the assay with HL-60, 5500 nM.
`Nc1nc2c3ccccc3cc(-c3ccco3)c2c2ccccc12`: the GI50 was 9770 nM in the assay on CCRF-CEM; 4070 nM in the assay with K562; 1200 nM in the assay on MOLT-4; 4570 nM with RPMI-8226; 437 nM in the assay on HL-60.
With `COc1cc(-c2cc3ccccc3c3nc(N)c4ccccc4c23)cc(OC)c1OC`, the 50% growth inhibitory concentration (GI50) was 288 nM with CCRF-CEM; 79.4 nM in the assay on K562; 372 nM in the assay on MOLT-4; 240 nM in the assay with RPMI-8226; 63.1 nM in the assay with HL-60.
In the same order, the values of `COc1ccc(-c2cc3ccccc3c3nc(N)c4ccccc4c23)cc1OC` are 170 nM, 45.7 nM, 234 nM, 126 nM and 61.7 nM.
On to `COc1ccc(-c2cc3ccccc3c3nc(N)c4ccccc4c23)c(OC)c1`, for which the GI50 in the assay on CCRF-CEM is 309 nM; in the assay with K562, 219 nM; in the assay on MOLT-4, 933 nM; in the assay on RPMI-8226, 363 nM; in the assay with HL-60, 309 nM.
For the molecule `COc1ccc([C@H]2Cc3ccccc3-c3nc(N)c4ccccc4c32)cc1O`, the GI50 with CCRF-CEM was 13800 nM; in the assay with K562, 1620 nM; in the assay on MOLT-4 it was 14500 nM; in the assay on RPMI-8226 it was 5010 nM; in the assay on HL-60, 8130 nM.
